Reference: ChEMBL document CHEMBL1806374, “Synthesis, characterization and cytotoxicity of some novel 1,3-disubstituted-2,3-dihydro-2-iminobenzimidazoles” (Eur J Med Chem, 2011)

Key:
MDA-MB-231 [1] = assay: Antiproliferative activity against human MDA-MB-231 cells after 24 hrs by MTS assay; type: functional, cell-based; settings: MDA-MB-231, 24 h
Outline: (§1)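 Cells were seeded at 2 × 10⁴ per well. After 24 h the monolayers were washed and overlaid with medium containing compound, from a 0.5 mg/ml DMSO stock diluted 1:10 to 1:10 000. Untreated medium served as control. After 24 h, MTS was added for 2 h at 37 °C in 5% CO2, and A490 was read. Viability was expressed as % of control, averaged over three independent assays, and IC50/EC50 were taken from the plotted curves.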

HT-29 [2] = assay: Antiproliferative activity against human HT-29 cells after 24 hrs by MTS assay; type: functional, cell-based; settings: HT-29, 24 h; outline: as §1
[3] = Antiproliferative activity against at human Splenocytes after 24 hrs by MTS assay; type: cell-based; settings: Splenocyte; outline: as §1
MDA-MB-231 [4] = assay: Cytotoxicity against human MDA-MB-231 cells after 24 hrs by MTS assay; type: functional, cell-based; settings: MDA-MB-231, 24 h; outline: as §1
HT-29 [5] = assay: Cytotoxicity against human HT-29 cells after 24 hrs by MTS assay; type: functional, cell-based; settings: HT-29, 24 h; outline: as §1
[6] = Cytotoxicity against human Splenocytes after 24 hrs by MTS assay; type: cell-based; settings: Splenocyte; outline: as §1

Compound | EC50 (MDA-MB-231 [1]) [nM] | EC50 (HT-29 [2]) [nM] | EC50 [3] [nM] | IC50 (MDA-MB-231 [4]) [nM] | IC50 (HT-29 [5]) [nM] | IC50 [6] [nM]
N=c1n(CCCc2ccccc2)c2ccccc2n1CCCc1ccccc1 | 1.39 |  | 14.1 |  | 9.26 | 
CCOC(=O)C(C)N1C2=NC(=O)C(C)N2c2ccccc21 (stereo not drawn) | 2.02 | 5.68 | 0.542 |  |  | 
N=c1n(CC(=O)NCCCN)c2ccccc2n1CC(=O)NCCCN |  |  | 0.05 | 0.123 | 0.56 | 

Second part, led by results:

EC50 (MDA-MB-231 [1]) [nM] | EC50 (HT-29 [2]) [nM] | Compound | EC50 [3] [nM] | IC50 (MDA-MB-231 [4]) [nM] | IC50 (HT-29 [5]) [nM] | IC50 [6] [nM]
0.002 | 3.51 | N=c1n(CC(=O)N/N=C/c2cccc(F)c2)c2ccccc2n1CC(=O)N/N=C/c1cccc(F)c1 | 11 |  |  | 
 | 0.205 | N=c1n(CC(=O)NCc2ccccc2)c2ccccc2n1CC(=O)NCc1ccccc1 | 7.74 | 1.65 |  | 
 | 2.37 | CCOC(=O)Cn1c(=N)n(CC(=O)OCC)c2ccccc21 | 14.3 | 1.15 |  | 
 | 4.3 | N=c1n(CC(=O)N/N=C/c2ccc(F)cc2)c2ccccc2n1CC(=O)N/N=C/c1ccc(F)cc1 | 16.9 |  |  | 
1.59 |  | CN1CCN(C(=O)Cn2c(=N)n(CC(=O)N3CCN(C)CC3)c3ccccc32)CC1 |  |  | 0.013 | 1.38
